Here are results for eight compounds from ChEMBL document CHEMBL4765426, “Design, synthesis and in vitro anti-influenza A virus evaluation of novel quinazoline derivatives containing S-acetamide and NH-acetamide moieties at C-4” (Eur J Med Chem, 2020).

Where only a bound is given, the exact number is not on record here.

Data set [1] can be described thus: Cytotoxicity against human HEK293T cells assessed as reduction in cell viability after 48 hrs by CCK8 assay. The class given is cell-based, HEK-293T. On the technique in general: Formazan colour is commonly taken as a measure of viable cells.
A short description of data set [2]: Selectivity index, ratio of CC50 for human HEK293T cells to IC50 for Influenza A virus A/WSN/33(H1N1) infected in HEK293T-Gluc cells. The class given is toxicity, cell-based. To be noted: read-out: Ratio CC50/IC50.
In data set [3] the test system is Influenza A virus. Put plainly: Antiviral activity against Influenza A virus A/WSN/33(H1N1) infected in HEK293T-Gluc cells pretreated for 2 hrs followed by viral infection and measured after 24 hrs by Gaussia luciferase reporter gene assay. The class given is functional, organism-based. The note with it: A/WSN/1933(H1N1), HEK-293T. The essentials:
(§1)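 Reporter cells were HEK293T cells stably transfected with pLenti6-Gluc, which constitutively expresses negative-strand Gaussia luciferase RNA that becomes positive-strand on IAV infection. Cells were infected with A/WSN/33 or A/PR/8/1934 (H1N1). Antiviral activity was read as Gluc signal, and IC50 values were derived. Ribavirin served as positive control.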
Background: Reporter assays use an easily measured gene product as a stand-in for the process of interest.

Data set [4] is described as follows: Cytotoxicity against human A549 cells assessed as reduction in cell viability after 48 hrs by CCK8 assay. It counts as cell-based.
The subject of data set [5] is Influenza A virus. Put plainly: Antiviral activity against Influenza A virus A/WSN/33(H1N1) infected in HEK293T-Gluc cells assessed as inhibition of virus infection at 10 uM pretreated for 2 hrs followed by viral infection and measured after 24 hrs by Gaussia luciferase reporter gene assay. It counts as functional. The note with it: A/WSN/1933(H1N1), HEK-293T, time 26 hrs. The essentials: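 A single-concentration screen at 10 μM was run against A/WSN/33 (H1N1) in HEK293T-Gluc reporter cells. These cells carry a stably transfected pLenti6-Gluc construct expressing negative-strand Gaussia luciferase RNA that is converted to positive strand upon infection. Inhibition ratio of infection was read from Gluc activity.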

Data set [6] concerns Influenza A virus. Put plainly: Antiviral activity against Influenza A virus A/PR/8/34 (H1N1) infected in HEK293T-Gluc cells pretreated for 2 hrs followed by viral infection and measured after 24 hrs by Gaussia luciferase reporter gene assay. The note with it: A/Puerto Rico/8/1934(H1N1), HEK-293T. The class given is functional, organism-based. The essentials:
as §1

By CC50 is commonly meant the concentration that lowers cell viability or growth by half. In general, IC50 refers to the concentration at which inhibition is half-maximal. Regarding `CN1CCN(c2nc(NCC(=O)NCc3ccccc3)c3ccccc3n2)CC1`, in data set [1], the CC50 at 48 h was > 100 µM. The selectivity ratio in data set [2] is > 8.72. In data set [3], the IC50 turned out to be 11.5 µM.

In general, inhibition refers to the percentage by which the read-out fell short of the control. Regarding `O=C(CNc1nc(N2CCc3ccccc3C2)nc2ccccc12)Nc1ccccc1`, the CC50 at 48 h in data set [4] amounted to 10.7 µM; in data set [1], 36.6 µM. In addition, the selectivity ratio in data set [2] came out at 9.44. Moreover, the IC50 in data set [3] was 3.88 µM; in data set [6], 0.41 µM. In addition, in data set [5], the inhibition at 10 µM is 98.2%.

As to `O=C(COc1cccc2ccccc12)Nc1ccc(F)cc1`, the CC50 at 48 h in data set [1] is > 100 µM. Besides, the selectivity ratio in data set [2] was > 19.1. Also, the IC50 in data set [3] was determined as 5.22 µM. Moreover, the inhibition at 10 µM in data set [5] was determined as 78%.

For the compound `CCN(CC)c1nc(SCC(=O)NCc2ccccc2)c2ccccc2n1`, the CC50 at 48 h in data set [1] was > 100 µM. The selectivity ratio in data set [2] was > 5.22. Moreover, the IC50 in data set [3] amounted to 19.2 µM.

With `O=C(CNc1nc(N2CCc3ccccc3C2)nc2ccccc12)Nc1ccc2ccccc2c1`, in data set [1], the cytotoxic concentration (CC50) at 48 h is > 100 µM. Moreover, in data set [2], the selectivity ratio is > 29.1. The IC50 in data set [3] stood at 3.43 µM.

For the compound `O=C(CNc1nc(N2CCOCC2)nc2ccccc12)NCc1ccccc1`, the 50% cytotoxic concentration (CC50) at 48 h in data set [4] and in data set [1] was > 100 µM throughout. In data set [2], the selectivity ratio was > 26.1. The half-inhibitory concentration (IC50) worked out at 3.83 µM in data set [3] and 6.05 µM in data set [6].

Consider `O=C(CSc1nc(N2CCCC2)nc2ccccc12)NC1CC1`, for which the CC50 at 48 h in data set [1] was > 100 µM. The selectivity ratio in data set [2] was > 2.61. For the same compound, the IC50 in data set [3] amounted to 38.2 µM.

`CCN(CC)c1nc(SCC(=O)Nc2ccccc2)c2ccccc2n1`: the cytotoxic concentration (CC50) at 48 h in data set [4] and in data set [1] was > 100 µM in each case. In addition, the selectivity ratio in data set [2] was > 13.9. Also, the values for the half-maximal inhibitory concentration (IC50) in data set [3] and in data set [6] were 7.18 µM and 1.69 µM, respectively.
